Compound activity: PubChem, Broad Institute
Hits are enriched below; roughly 3% of the tested compounds scored in any of these assays.
Cneo AK release: causes C. neoformans cell lysis | adenylate kinase release luminescence, 4 h; normalised: neutral wells 0, clomiphene wells 100 | lysis activity, % at 15 µM | hit rate 0.2% among 360,000;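 active means mean lysis activity across replicates of at least 80%, whatever share of replicates individually reach that level; inactive means mean lysis activity below 80%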
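Material – log-phase Cryptococcus neoformans yeast cells · Input – 5 × 10^6 yeast cells/mL · Medium – fresh YPD growth medium · Doses – single compound concentration per well · Timing – static 4 h at 37 °C with compound, 1 h detection · Detection – adenylate kinase release luminescence · Read-out – signal increase indicating cell lysis · Control set – Clomiphene as positive lysis control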
Ecoli rRNA inh: inhibitors of bacterial rRNA selective over humanized ribosomes; GFP signal change (wild-type ribosome), % (no concentration beside the values); E. coli WT GFP vs humanized-ribosome RFP mutants, fluorescence, 24 h; stronger effect = lower value; DMSO median 0, no signal -100; hit rate 1.6% among 350,000; AID 720706;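 active means significant combined selectivity score with lowered wild-type GFP, culture density cut under 30%, mutant RFP and density less affected; inactive means any of these conditions unmet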
PGC1a acetyl inh: lowers PGC1a acetylation signal in U2OS cells; AlphaScreen anti-acetyl-lysine; with virally co-expressed GCN5 acetyltransferase; inhibition, % at 15.6 µM; hit rate 0.17% among 350,000;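 active means every replicate shows inhibition of at least 40%; inconclusive means mean inhibition at least 40% but some replicate below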;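 further: 0% = neutral control wells and 100% = positive control wells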
S100A4 inh HTS: blocks human S100A4 binding to myosin IIA peptide; S100A4/TAMRA-MyoIIA peptide fluorescence polarization; inhibition, % at 10.7 µM; hit rate 0.14% among 360,000; AID 652163;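 active means mean inhibition of at least 70% across replicates, with every replicate also reaching that level; inconclusive means mean inhibition reaches 70% but some replicates fall short; inactive means mean inhibition below 70%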
Target sequence (P26447 whole entry, looked up): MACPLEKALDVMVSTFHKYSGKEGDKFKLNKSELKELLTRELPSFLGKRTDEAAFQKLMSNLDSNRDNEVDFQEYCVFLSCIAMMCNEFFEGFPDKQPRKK
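assay system = human S100A4 monomer with TAMRA-labelled myosin IIA peptide | also added = labelled myosin peptide probe, 5 nM | incubation = 5 min between mix addition and reading | control set = DMSO and TFP controls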
SIRT5 inh: inhibitors of human sirtuin-5 desuccinylase | Purified SirT5, succinyl-peptide AMC, trypsin-coupled fluorescence | hit rate 1.1% among 330,000 | inhibition, % at 15 µM; in the data active means inhibition above about 15%; inconclusive means no clear call, values can overlap the other calls
Target sequence (Q9NXA8 whole entry, looked up): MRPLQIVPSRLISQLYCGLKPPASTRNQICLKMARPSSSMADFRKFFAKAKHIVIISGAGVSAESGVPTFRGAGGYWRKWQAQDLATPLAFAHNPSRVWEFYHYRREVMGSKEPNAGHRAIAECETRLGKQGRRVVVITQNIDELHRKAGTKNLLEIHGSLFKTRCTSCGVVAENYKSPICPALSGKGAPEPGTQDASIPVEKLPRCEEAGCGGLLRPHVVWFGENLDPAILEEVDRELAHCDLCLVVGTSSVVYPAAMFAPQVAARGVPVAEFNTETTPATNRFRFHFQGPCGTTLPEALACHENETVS
Statin myotox sup: suppression of simvastatin myotoxicity. C2C12 myotubes + simvastatin, ATP luminescence, 48 h; scaled: DMSO 0, geranylgeraniol control 100. AID 602340. hit rate 0.78% among 330,000. rescue of ATP level, % at 7.49 µM;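 active means mean ATP rescue above about 67%, or every replicate alone reaching that limit, limit read from the data, passing the limit was not always enough; inconclusive means no clear call, values can overlap the other calls; inactive means mean under the limit and some replicate under it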;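 further: myotubes were challenged with 10 µM simvastatin during compound exposure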
* hit, by the source's call; ? = inconclusive; / = no result given; ! = a repeat was not active.

SMILES | Cneo AK release | Ecoli rRNA inh | PGC1a acetyl inh | S100A4 inh HTS | SIRT5 inh | Statin myotox sup
O=C(C[C@@H]1C=C[C@H](NC(=O)Nc2cccc(F)c2)[C@@H](CO)O1)NCC1CC1 | -4 | 0 | 0 | 35 | -14 | -2
COc1cccc(/C=C/C(=O)OCC(=O)NCCC2=CCCCC2)c1OC | -1 | 13 | 3 | 1 | -2 | 4
COc1ccc(S(=O)(=O)N(C)C[C@H]2OCCCC[C@H](C)Oc3ccc(NS(=O)(=O)c4ccc(F)cc4)cc3C(=O)N([C@H](C)CO)C[C@@H]2C)cc1 | -1 | -4 | 8 | -76 | 18* | -2
CCOC(=O)c1c2c3c(cccc3[nH]c1=O)C(=O)c1ccccc1-2 | -6 | 22 | -5 | 7 | -4 | 1
CCn1cc(C(=O)O)c(=O)c2cnc(N3CCN(C(=S)NC(=O)c4ccc(OC)cc4)CC3)nc21 | 2 | -56 | / | 0 | 29* | -4
CN(C)c1ccc(CNc2nc(-c3ccccc3)nn2S(C)(=O)=O)cc1 | 1 | -23* | -4 | 9 | -2 | 2
CCC(=O)N1C[C@H](C)[C@@H](OC)CN(C)C(=O)c2ccc(NC(=O)c3cc(C)on3)cc2OC[C@@H]1C | 46 | 2 | -7 | / | / | -5
CCC(=O)N1C[C@@H]2[C@H](c3ccccc31)[C@@H](CO)N2C(=O)CC | 0 | -3 | 13 | 73* | 7 | -16
C[C@H]1CN([C@@H](C)CO)C(=O)c2cccc(NC(=O)C3CCOCC3)c2O[C@@H]1CN(C)S(C)(=O)=O | -3 | -1 | 8 | 12 | -2 | -7
Cc1ccc(S(=O)(=O)Nc2ccc3c(c2)C(=O)N([C@@H](C)CO)C[C@H](C)[C@@H](CN(C)S(=O)(=O)c2ccccc2)OCCCC[C@H](C)O3)cc1 | 1 | 0 | -1 | -7 | 12 | /
C[C@@H](O)C#Cc1ccc([C@@H]2[C@@H](CO)N3CCCCN(C(=O)c4cccc(F)c4)C[C@@H]23)cc1 | -1 | -2 | 2 | 7 | 0 | -31
CCN1/C(=C/C=C/c2sc3ccccc3[n+]2CC)Sc2ccccc21 | -8 | / | -2 | / | / | -163
Cc1ccc(-c2ccc([C@@H]3[C@@H](CO)N4C(=O)CN(S(=O)(=O)c5cccc(F)c5)C[C@H]34)cc2)cc1 | / | 1 | -2 | 6 | 7 | /
C[C@@H]1CN([C@@H](C)CO)C(=O)Cc2cc(NC(=O)Cc3cn(C)c4ccccc34)ccc2O[C@@H]1CN(C)C | -4 | 1 | -6 | -46 | -7 | -2
CCN1C(C#N)=C(C#N)N=C(C)CC1(C)C | / | 12 | 109* | -8 | -2 | /
O=C(C[C@@H]1CC[C@H]2[C@@H](COC[C@H](O)CN2Cc2ccc(F)cc2)O1)NCc1ccccc1Cl | 1 | 2 | -4 | -14 | -6 | 12
CCC1(C)Cc2ccccc2C(=S)N1 (centres undefined) | 2 | 19 | -4 | -6 | 0 | 88*
CCC(=O)N1CC[C@H]2[C@H](CO)Nc3ccc(-c4ccc(F)cc4)cc3[C@H]21 | 1 | -6 | -5 | 1 | 0 | 21
COc1ccc(NC(=O)N(C)C[C@@H]2OCCCC[C@H](C)Oc3ccc(NS(=O)(=O)c4ccccc4)cc3C(=O)N([C@H](C)CO)C[C@H]2C)cc1 | -2 | 0 | 11 | -1 | 1 | /
O=C(C1CCC1)N1CC2(C1)[C@H](c1ccccc1)[C@@H](CO)N2Cc1ccc(Cl)cc1 | / | -3 | -11 | -15 | 4 | /
CCC(=O)Nc1ccc2c(c1)C(=O)N(C)C[C@H](OC)[C@@H](C)CN[C@H](C)CO2 | 84* | 3 | 6 | -3 | -12 | -3
O=C(C1CCCC1)N1CC2(C1)[C@H](c1ccccc1)[C@H](CO)N2C(=O)CC1CC1 | / | 4 | 13 | -10 | 0 | /
O=C(CN1CCN(c2ncccn2)CC1)N(Cc1ccccc1)c1ccc(F)cc1 | 0 | -35* | 3 | 3 | -4 | 20
CCC(C)(C)n1nnnc1C(c1cc2cc(C)ccc2[nH]c1=O)N1CCCc2ccccc21 (centres undefined) | 2 | 0 | -2 | -1 | 17* | 0
Cc1ccc(NS(=O)(=O)c2ccc(C)c(C(=O)N3CCN(C)CC3)c2)cc1 | -1 | / | -4 | / | / | 123*
SMILES | Cneo AK release | Ecoli rRNA inh | PGC1a acetyl inh | S100A4 inh HTS | SIRT5 inh | Statin myotox sup
COc1ccc(S(=O)(=O)Nc2ccc3c(c2)C(=O)N(C)C[C@@H](OC)[C@H](C)CN(Cc2cc(F)ccc2F)[C@H](C)CO3)cc1 | -1 | 0 | 7 | -3 | 7 | 6
COCC#Cc1ccc2c(c1)O[C@@H](CN(C)C(=O)Nc1ccc(OC)cc1)[C@@H](C)CN([C@@H](C)CO)S2(=O)=O | 2 | -7 | -5 | ? | -5 | 22
CCOc1ccc(CCNC(=O)CCn2ccc3cc(S(=O)(=O)N4CCCC4)ccc32)cc1 | 6 | -21* | 11 | 0 | 2 | 1
C[C@@H]1CN([C@@H](C)CO)S(=O)(=O)c2ccc(C3=CCCCC3)cc2O[C@@H]1CN(C)Cc1cncnc1 | 53 | 4 | -10 | -4 | 5 | 2
COc1ccc(OC)c(C(c2nnnn2Cc2ccccc2)N2CCN(C3CCCCC3)CC2)c1 (centres undefined) | 5 | / | 13 | / | / | 121*
CCc1nc(N)nc(N)c1-c1ccc(NCCN)c([N+](=O)[O-])c1 | / | 27 | / | 3 | -1 | /
O=C1c2ccccc2C(c2nnnn2Cc2ccccc2)N1Cc1ccc2c(c1)OCO2 (centres undefined) | / | -27* | / | -2 | -2 | /
O=C(Cc1ccccn1)NCC[C@H]1CC[C@H](NC(=O)Nc2ccccc2)[C@@H](CO)O1 | 1 | 4 | -13 | -41 | 15 | -1
COc1ccc(NC(=O)N[C@H]2CC[C@@H](CCNS(=O)(=O)c3ccccc3F)O[C@@H]2CO)cc1 | 0 | -5 | -5 | 6 | -3 | -4
Cc1cc(C(=O)Nc2cccc3c2O[C@H](CN(C)S(=O)(=O)c2ccccc2)[C@H](C)CN([C@H](C)CO)C3=O)n(C)n1 | 90* | -3 | 9 | -6 | 6 | -6
Nc1ccc(C2(c3ccc(N)cc3)c3ccccc3C(=O)c3ccccc32)cc1 | / | -32* | / | -4 | -3 | /
Cc1noc(C)c1NC(=O)N(C)C[C@H]1Oc2c(NC(=O)Nc3ccc4c(c3)OCO4)cccc2C(=O)N([C@H](C)CO)C[C@@H]1C | 1 | 2 | 2 | 7 | 1 | 83*!
COc1ccc2c3c(n(C)c2c1)[C@@H](CO)N(CC1CC1)CC31CN(C(=O)Nc2ccc(F)cc2F)C1 | / | -6 | -1 | / | / | /
COC(=O)C1=C(C)N(c2ccc(F)cc2)/C(=C/c2ccc(O)cc2)C1=O | 1 | 20 | 12 | 2 | -5 | 115*
CCOc1cc(/C=C2/C(=O)N(c3ccccc3)N=C2C)ccc1OC(=O)c1ccco1 | -2 | / | 1 | / | / | -4
Cc1ccnc(NC(=O)CCC(=O)N(CC(=O)NCC2CCCO2)Cc2ccc(F)cc2)c1 (centres undefined) | 0 | / | -1 | / | / | 91*
C[C@@H]1CCCCO[C@@H](CN(C)Cc2ccc(Cl)c(Cl)c2)[C@@H](C)CN([C@@H](C)CO)C(=O)c2cc(NC(=O)NC3CCCCC3)ccc2O1 | -1 | 3 | / | -37 | 16* | ?
